Source: ChEMBL document CHEMBL1128252, “Synthesis and anti-HIV-1 activity of 4,5,6,7-tetrahydro-5-methylimidazo [4,5,1-jk][1,4]benzodiazepin-2(1H)-one (TIBO) derivatives. 3” (J Med Chem, 1995)

Tests used:
[1] = test system: Human immunodeficiency virus 1; experiment: (§1) Effective concentration required to achieve 50% protection of MT-4 cells against the cytopathic effect of HIV-1.; assay type: functional, organism-based; conditions: Human immunodeficiency virus 1, MT4
In short: (§2)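 MT-4 cells infected with HIV-1 and incubated with a range of compound concentrations. Viable cells were counted 5 days post-infection by MTT staining. IC50 is the concentration protecting 50% of cells from virus-induced cytopathic effect. Values are means over n assays, where n varies per compound.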

[2] = test system: Human immunodeficiency virus 1; experiment: as §1; assay type: functional, organism-based, MT4; in short: as §2
MT4 [3] = experiment: Effective concentration of compound required to achieve 50% protection of MT-4 cells against the cytopathic effect of HIV-1 number of experiments = 8; assay type: functional, cell-based; conditions: Homo sapiens; in short: as §2
MT4 [4] = experiment: Effective concentration of compound required to achieve 50% protection of MT-4 cells against the cytopathic effect of HIV-1 number of experiments = 6; assay type: functional, cell-based; conditions: Homo sapiens; in short: as §2
MT4 [5] = experiment: Effective concentration of compound required to achieve 50% protection of MT-4 cells against the cytopathic effect of HIV-1 number of experiments = 53; assay type: functional, cell-based; conditions: Homo sapiens; in short: as §2
MT4 [6] = experiment: Effective concentration of compound required to achieve 50% protection of MT-4 cells against the cytopathic effect of HIV-1 number of experiments = 24; assay type: functional, cell-based; conditions: Homo sapiens; in short: as §2
MT4 [7] = experiment: Effective concentration of compound required to achieve 50% protection of MT-4 cells against the cytopathic effect of HIV-1 number of experiments = 20; assay type: functional, cell-based; conditions: Homo sapiens; in short: as §2
MT4 [8] = experiment: Effective concentration of compound required to achieve 50% protection of MT-4 cells against the cytopathic effect of HIV-1 number of experiments = 4; assay type: functional, cell-based; conditions: Homo sapiens; in short: as §2
[9] = Human immunodeficiency virus 1, MT4

O=C1Nc2ccccc2-n2c(S)nc3cccc1c32
IC50 [1]: > 250 µM

CC1C(C)n2c(S)nc3cccc(c32)CN1CC1CC1 (stereo not drawn)
IC50 [1]: 13.4 µM

CCCN1Cc2cccc3nc(O)n(c23)C(c2ccccc2)C1 (stereo not drawn)
IC50 [1]: > 250 µM

CC1Cn2c(O)nc3cccc(c32)CN1 (stereo not drawn)
IC50 [1]: > 250 µM

CC(C)=CCN1[C@H](C)Cn2c(=O)[nH]c3cc(Cl)cc(c32)[C@H]1C
IC50 [1]: 0.23 µM

CC(C)C1Cn2c(O)nc3cccc(c32)CN1 (stereo not drawn)
IC50 [1]: > 250 µM

S=c1[nH]c2cccc3c2n1-c1ccccc1N(CC1CC1)C3
IC50 [2, 9]: > 10 µM

C=C(C)CN1Cc2cccc3[nH]c(=O)n(c23)C(CCC)C1 (stereo not drawn)
IC50 [2, 9]: 48.1 µM

CC1(C)Cn2c(O)nc3cccc(c32)CN1
IC50 [1]: > 250 µM

CC(C)=CCN1CCn2c(O)nc3cc(Cl)cc(c32)C1CC(C)C (stereo not drawn)
IC50 [1]: > 2 µM

CC1NCCn2c(O)nc3cccc1c32 (stereo not drawn)
IC50 [1]: > 250 µM

CCCC1CN(CCC)Cc2cccc3[nH]c(=O)n1c23 (stereo not drawn)
IC50 [2, 9]: > 180 µM

CC(C)=CCN1CCn2c(=S)[nH]c3ccc(Cl)c(c32)C1C (stereo not drawn)
IC50 [2, 9]: 0.012 µM

CC(C)=CCN1Cc2cccc3[nH]c(=S)n(c23)C(C)C1C (stereo not drawn)
IC50 [2, 9]: 2.22 µM | IC50 [1]: 14.3 µM

CC(C)[C@H]1Cn2c(O)nc3cccc(c32)CN1
IC50 [2, 9]: > 250 µM

CC(C)=CCN1[C@@H](C)Cn2c(=O)[nH]c3cc(Cl)cc(c32)[C@@H]1C
IC50 [1]: > 5 µM

C=C(C)CN1Cc2cccc3nc(O)n(c23)CC1CCC (stereo not drawn)
IC50 [2, 9]: > 10 µM

CC(C)=CCN1Cc2cccc3nc(S)n(c23)C[C@@H]1C(C)C
IC50 [1]: > 10 µM

C=C(C)CN1Cc2cccc3[nH]c(=O)n(c23)C(C)C1 (stereo not drawn)
IC50 [1]: 32.1 µM

CC(C)=CCN1Cc2cccc3nc(O)n(c23)C[C@H]1C
IC50 (MT4 [3]): 3.32 µM

C[C@@H]1Cn2c(S)nc3cccc(c32)CN1CC1CC1
IC50 [1]: 0.06 µM

CC(C)=CCN1CCn2c(=S)[nH]c3ccc(Cl)c(c32)C1
IC50 [2, 9]: 0.046 µM

CC(C)=CCN1[C@H](C)Cn2c(=S)[nH]c3cc(Cl)cc(c32)[C@H]1C
IC50 [1]: 0.48 µM

C[C@@H]1Cn2c(S)nc3cc(Cl)cc(c32)CN1CC1CC1
IC50 [1]: 0.034 µM

CC(C)=CCN1CCn2c(=S)[nH]c3cc(Cl)cc(c32)C1
IC50 [1]: 0.16 µM

C[C@@H]1CN(CC2CC2)Cc2cc(Cl)cc3[nH]c(=S)n1c23
IC50 (MT4 [4]): 2180 nM

CC(C)=CCN1CCn2c(S)nc3cc(Cl)cc(c32)C1CC(C)C (stereo not drawn)
IC50 [1]: > 2 µM

CC(C)=CCN1CCn2c(=O)[nH]c3cccc(c32)C1C (stereo not drawn)
IC50 [2, 9]: 12.1 µM

CCCN1Cc2cc(Cl)cc3[nH]c(=S)n(c23)C(=O)C1C (stereo not drawn)
IC50 [1]: > 50 µM

Oc1nc2cccc3c2n1C(c1ccccc1)CNC3 (stereo not drawn)
IC50 [1]: > 250 µM

CCCN1Cc2cccc3[nH]c(=O)n(c23)C(C(C)C)C1 (stereo not drawn)
IC50 [1]: 73.3 µM

C=C(C)CN1Cc2cccc3nc(O)n(c23)C[C@@H]1C(C)C
IC50 [1]: > 10 µM

C=C1CC2Cn3c(S)nc4cc(Cl)cc(c43)CN2C1 (stereo not drawn)
IC50 [1]: > 10 µM

C/C=C1/CC2Cn3c(S)nc4cc(Cl)cc(c43)CN2C1 (stereo not drawn)
IC50 [1]: 3.76 µM

CCCN1CCn2c(=O)[nH]c3cccc(c32)C1C (stereo not drawn)
IC50 [1]: > 83 µM

CC(C)=CCN1CCn2c(=S)[nH]c3cc(Cl)cc(c32)C1C (stereo not drawn)
IC50 [1]: 0.023 µM

CCC1Cn2c(O)nc3cccc(c32)CN1 (stereo not drawn)
IC50 [1]: > 250 µM

CCCN1CCn2c(=S)[nH]c3cccc(c32)C1C (stereo not drawn)
IC50 [1]: 2.43 µM

C=C(C)CN1Cc2cccc3[nH]c(=O)n(c23)CC1(C)C
IC50 [1]: 23.1 µM

CC(C)=CCN1CCn2c(S)nc3cccc(c32)C1c1ccccc1 (stereo not drawn)
IC50 [1]: > 2 µM

Oc1nc2cccc3c2n1CC(c1ccccc1)NC3 (stereo not drawn)
IC50 [1]: > 250 µM

C[C@@H]1Cn2c(O)nc3cc(Cl)cc(c32)CN1
IC50 [2, 9]: > 250 µM

CC(C)=CCN1CCn2c(=O)[nH]c3ccc(Cl)c(c32)C1C (stereo not drawn)
IC50 [2, 9]: 0.145 µM

C=C(C)CN1Cc2cc(Cl)cc3[nH]c(=S)n(c23)[C@@H](C)C1
IC50 [1]: 0.67 µM

CC(C)=CCN1Cc2cc(Cl)cc3nc(S)n(c23)C[C@H]1C
IC50 (MT4 [5]): 43 nM

C=C(C)CN1Cc2cccc3nc(S)n(c23)C[C@H]1C
IC50 [1]: 0.026 µM

CC(C)=CCN1CC(C)n2c(S)nc3cccc(c32)C1C (stereo in doubt; 1bg)
IC50 ([2]; mt4): 25.8 µM

CC(C)=CCN1Cc2cc(Cl)cc3[nH]c(=O)n(c23)C[C@H]1C
IC50 [2, 9]: 0.18 µM

CC(C)C1CNCc2cccc3nc(O)n1c23 (stereo not drawn)
IC50 [2, 9]: > 250 µM

CC(C)=CCN1Cc2cccc3nc(O)n(c23)C(C)C1C (stereo not drawn)
IC50 [1]: 56.7 µM

O=C1CCC2c3cc(Cl)cc4nc(S)n(c34)CCN12 (stereo not drawn)
IC50 [2, 9]: > 250 µM

C=C(C)CN1Cc2cccc3[nH]c(=O)n(c23)CC1C (stereo not drawn)
IC50 (MT4 [6]): 34.7 µM

C=C(C)CN1Cc2cccc3[nH]c(=O)n(c23)C(C(C)C)C1 (stereo not drawn)
IC50 [2, 9]: 12.6 µM

CC(C)=CCN1CCn2c(=S)[nH]c3cccc(c32)C1C (stereo not drawn)
IC50 [1]: 0.078 µM

C=C(C)CN1Cc2cccc3nc(O)n(c23)CC1c1ccccc1 (stereo not drawn)
IC50 [1]: > 10 µM

CC(C)=CCN1Cc2cc(Cl)cc3nc(O)n(c23)C[C@@H]1C(C)C
IC50 [1]: > 10 µM

CC(C)=CCN1Cc2cccc3nc(O)n(c23)C[C@@H]1C(C)C
IC50 [1]: > 10 µM

CCCC1Cn2c(O)nc3cccc(c32)CN1 (stereo not drawn)
IC50 [2, 9]: > 250 µM

Oc1nc2cccc3c2n1CC1CCCCN1C3 (stereo not drawn)
IC50 (MT4 [3]): > 250 µM

CC(C)=CCN1Cc2cc(Cl)cc3nc(S)n(c23)C[C@H]1C(C)C
IC50 [1]: > 10 µM

CC(C)=CCN1Cc2c(Cl)ccc3nc(S)n(c23)C[C@H]1C
IC50 (MT4 [7]): 5 nM

CCCC1CNCc2cccc3nc(O)n1c23 (stereo not drawn)
IC50 [2, 9]: > 250 µM

CC(C)=CCN1C(C)Cn2c(=S)[nH]c3cccc(c32)C1C (stereo not drawn)
IC50 (MT4 [3]): 0.042 µM | IC50 [1]: 1.15 µM

CCCN1Cc2cccc3nc(O)n(c23)CC1=O
IC50 [2, 9]: > 250 µM

C=C(C)CN1Cc2cccc3[nH]c(=O)n(c23)CC1CC (stereo not drawn)
IC50 (MT4 [8]): > 50 µM

CCCN1C(=O)c2cccc3nc(O)n(c23)CC1C (stereo not drawn)
IC50 (MT4 [8]): > 250 µM

Oc1nc2cccc3c2n1CC1CCCN1C3 (stereo not drawn)
IC50 [1]: > 250 µM

CC(C)=CCN1[C@@H](C)Cn2c(S)nc3cc(Cl)cc(c32)[C@@H]1C
IC50 [1]: > 10 µM

CC(C)=CCN1CCn2c(S)nc3cc(Cl)c4c(c32)C1CC4 (stereo not drawn)
IC50 [1]: > 2 µM

C=C(C)CN1Cc2cccc3nc(O)n(c23)C(c2ccccc2)C1 (stereo not drawn)
IC50 [1]: > 250 µM

CC(C)=CCN1CCn2c(=O)[nH]c3cc(Cl)cc(c32)C1C (stereo not drawn)
IC50 [1]: 0.16 µM

Sc1nc2cc(Cl)cc3c2n1CCN1CCCC31 (stereo not drawn)
IC50 [1]: > 2 µM

CC1CNCc2cccc3nc(O)n1c23 (stereo not drawn)
IC50 [1]: > 250 µM

CC(C)[C@H]1Cn2c(O)nc3cc(Cl)cc(c32)CN1
IC50 [1]: > 10 µM

CC(C)=CCN1CC(C)n2c(S)nc3cccc(c32)C1C (stereo in doubt; 1bh)
IC50 ([2]; mt4): > 10 µM

S=c1[nH]c2cc(Cl)cc3c2n1CCN1CCCCC31 (stereo not drawn)
IC50 [1]: > 2 µM
